Activity calls are given as the source filed them. The rule behind the calls is not given here. Square brackets hold non-standard residues; d marks the D form. Peptide text beside a SMILES is read from it. Hyp = O=C(O)[C@@H]1C[C@@H](O)CN1; Ahx = NCCCCCC(=O)O

Here are results for two molecules from ChEMBL document CHEMBL5543129, “Peptide Inhibitor Targeting the Extraterminal Domain in BRD4 Potently Suppresses Breast Cancer Both In Vitro and In Vivo” (J Med Chem, 2024).

Data set [1] can be described thus: Toxicity in BALB/c mouse xenografted with human MDA-MB-231 cells assessed as change in spleen morphology at 12.5 mg/kg, ip administered every 2 days in presence of 50 mg/kg JQ1. Format: organism-based. Particulars: in vivo, 48 h. The gist of the method:
(§1)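 Female BALB/c nude mice (4–6 weeks) carried sc MDA-MB-231 xenografts (5 × 10^6 cells) and were randomized at about 50 mm3. Peptide (12.5 mg/kg ip in saline) and JQ1 (50 mg/kg ip, DMSO/10% HPBCD 1:10) were given every 2 days, alone or combined. Body weight was recorded, and heart, liver, spleen, lung and kidney morphology and weight were assessed.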

Data set [2] deals with T47D. The data set is described as follows: Inhibition of colony formation in human T47D cells at 10 uM incubated for 2 weeks in presence of tamoxifen by crystal violet staining based assay. Format: functional, cell-based. The gist of the method: (§2)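 Cells are seeded at 1 × 10^3/well and treated with peptide (10 μM) for 2 weeks, alone or with JQ1 5 μM, iJMJD6 10 μM, ICI 2.5 μM, or tamoxifen 3 μM (tamoxifen-resistant lines). Colonies are stained with crystal violet, dissolved in 10% acetic acid, and read at 590 nm. Three biological repeats.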

Data set [3] relates to T47D. The data set is described as follows: Inhibition of cell migration in human T47D cells at 10 uM incubated for 24 hrs in presence of fulvestrant by inverted microscopic analysis. In kind it is functional, cell-based. The gist of the method:
(§3)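 Cells are seeded at 5 × 10^5/well and scratched at 80–90% confluence. They are kept in serum-free medium with peptide (10 μM); partner agents are JQ1 5 μM, iJMJD6 10 μM, or ICI 2.5 μM. Wound area is imaged by inverted microscope at 0 and 12 or 24 h. Wound closure % = (A0−A1)/A0 × 100. Three biological repeats.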

The nature of data set [4]: Toxicity in BALB/c mouse xenografted with human MCF7 cells assessed as change in organ weight at 2.5 mg/kg, ip administered every 2 days in presence of 12.5 mg/kg fulvestrant. The conditions noted are these: in vivo, 48 h. Format: organism-based.
The next data set concerns MDA-MB-231. The data set can be described thus: Inhibition of cell migration in human MDA-MB-231 cells at 10 uM incubated for 12 hrs in presence of 5 uM JQ1 by inverted microscopic assay. Format: functional, cell-based. The gist of the method:
as §3

The nature of data set [5]: Toxicity in BALB/c mouse xenografted with human MCF7 cells assessed as change in lung at 12.5 mg/kg, ip administered every 2 days in presence of 12.5 mg/kg JMJD6 inhibitor. The conditions noted are these: in vivo, 48 h. Format: organism-based. The gist of the method:
(§4)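 Female BALB/c nude mice carried MCF7 xenografts (5 × 10^6 cells sc, E2 10–2 M brushed every 2 days) and were randomized at about 50 mm3. Peptide was given at 12.5 mg/kg ip every 2 days, and iJMJD6 (DMSO/PBS 1:20) at 12.5 mg/kg ip every other day, alone or combined. Body and organ weights were recorded.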

Data set [6] in a line: Toxicity in BALB/c mouse xenografted with human MCF7 cells assessed as change in kidney morphology at 12.5 mg/kg, ip administered every 2 days in presence of 50 mg/kg JQ1. Format: organism-based. Particulars: in vivo, 48 h.
Data set [7] has as its system MCF7. The data set is described as follows: Inhibition of cell migration in human MCF7 cells at 10 uM incubated for 24 hrs by inverted microscopic assay. In kind it is functional, cell-based. The gist of the method:
as §3

Data set [8] relates to MCF7. The data set is described as follows: Inhibition of colony formation in human MCF7 cells at 10 uM incubated for 2 weeks in presence of tamoxifen by crystal violet staining based assay. Format: functional, cell-based. The gist of the method: as §2
Data set [9] concerns MCF7. The data set can be described thus: Antiproliferative activity against human MCF7 cells at 10 uM incubated for 1 week in presence of fulvestrant by CellTiter 96 Aqueous One Solution based assay. In kind it is functional, cell-based. Particulars: time 1.0 weeks. The gist of the method:
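Cells seeded at 2 × 10^3/well and treated with peptide (10 μM) alone or combined with JQ1 (5 μM), iJMJD6 (10 μM) or ICI (2.5 μM), as the line states. Viability read by MTS reagent, 1 h at 37 °C, A490. Three biological repeats.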

The subject of another data set is BT-549. The data set can be described thus: Inhibition of colony formation in human BT-549 cells at 10 uM incubated for 2 weeks by crystal violet staining based assay. Format: functional, cell-based. The gist of the method: as §2
Data set [10] is described as follows: Toxicity in BALB/c mouse xenografted with human MCF7 cells assessed as change in kidney at 12.5 mg/kg, ip administered every 2 days in presence of 12.5 mg/kg JMJD6 inhibitor. In kind it is organism-based. The conditions noted are these: in vivo, 48 h. The gist of the method: as §4
In general terms: Xenograft models place foreign cells or tissue in a host animal.

A short description of data set [11]: Toxicity in BALB/c mouse xenografted with human MCF7 cells assessed as change in heart at 12.5 mg/kg, ip administered every 2 days in presence of 12.5 mg/kg JMJD6 inhibitor. Format: organism-based. Particulars: in vivo, 48 h. The gist of the method: as §4
Data set [12] in a line: Toxicity in BALB/c mouse xenografted with human MCF7 cells assessed as change in liver at 12.5 mg/kg, ip administered every 2 days in presence of 12.5 mg/kg JMJD6 inhibitor. The conditions noted are these: in vivo, 48 h. In kind it is organism-based. The gist of the method: as §4
A further data set concerns Mus musculus. The data set is described as follows: Downregulation of BRD4 mRNA expression in BALB/c mouse tumor xenografted with human MCF7 cells at 25 mg/kg, ip administered every 2 days by RT-qPCR analysis. In kind it is functional, organism-based.
Data set [13] has as its system MCF7. The data set is described as follows: Inhibition of cell migration in human MCF7 cells at 10 uM incubated for 24 hrs in presence of fulvestrant by inverted microscopic analysis. In kind it is functional, cell-based. The gist of the method:
as §3

In data set [14] the test system is T47D. The data set is described as follows: Inhibition of colony formation in human T47D cells at 10 uM incubated for 2 weeks in presence of fulvestrant by crystal violet staining based assay. In kind it is functional, cell-based. The gist of the method:
as §2

Data set [15] concerns MCF7. The data set is described as follows: Inhibition of colony formation in human MCF7 cells at 10 uM incubated for 2 weeks in presence of 5 uM JQ1 by crystal violet staining based assay. Format: functional, cell-based. The gist of the method: as §2
The test system of data set [16] is MCF7. The data set can be described thus: Inhibition of colony formation in human MCF7 cells at 10 uM incubated for 2 weeks in presence of JMJD6 inhibitor by crystal violet staining based assay. In kind it is functional, cell-based. The gist of the method: as §2
Data set [17] can be described thus: Toxicity in BALB/c mouse xenografted with human MDA-MB-231 cells assessed as change in spleen weight at 12.5 mg/kg, ip administered every 2 days in presence of 50 mg/kg JQ1. In kind it is organism-based. Particulars: in vivo, 48 h. The gist of the method: as §1
The nature of data set [18]: Toxicity in BALB/c mouse xenografted with human […] assessed as body weight loss at 25 mg/kg, ip administered every 2 days. In kind it is organism-based. The conditions noted are these: in vivo, 48 h. The gist of the method:
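Female BALB/c nude mice (4–6 weeks) received 5 × 10^6 MCF7 cells sc in PBS, with estrogen (E2, 10–2 M) brushed on the neck every 2 days. Mice were randomized at about 50 mm3 tumor volume. Peptide in normal saline was given ip at 25 mg/kg every 2 days. Body weight was monitored.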

A short description of data set [19]: Toxicity in BALB/c mouse xenografted with human MDA-MB-231 cells assessed as change in heart weight at 12.5 mg/kg, ip administered every 2 days in presence of 50 mg/kg JQ1. In kind it is organism-based. Particulars: in vivo, 48 h. The gist of the method:
as §1

Data set [20] in a line: Toxicity in BALB/c mouse xenografted with human MDA-MB-231 cells assessed as change in liver weight at 12.5 mg/kg, ip administered every 2 days in presence of 50 mg/kg JQ1. In kind it is organism-based. Particulars: in vivo, 48 h. The gist of the method: as §1
The nature of data set [21]: Toxicity in BALB/c mouse xenografted with human MCF7 cells assessed as change in spleen weight at 12.5 mg/kg, ip administered every 2 days in presence of 50 mg/kg JQ1. In kind it is organism-based. The conditions noted are these: in vivo, 48 h.

As to `CC[C@H](C)[C@H](NC(=O)[C@H](Cc1ccc(O)cc1)NC(=O)[C@@H]1C[C@@H](O)CN1C(=O)[C@H](C)NC(=O)[C@@H](NC(=O)CCCCCNC(=O)[C@H](CCC(=O)O)NC(=O)CNC(=O)[C@H](CS)NC(=O)[C@H](CCCCN)NC(=O)[C@H](Cc1ccccc1)NC(=O)[C@H](CCCCN)NC(=O)[C@H](CCC(N)=O)NC(=O)[C@H](CC(N)=O)NC(=O)[C@H](CCCNC(=N)N)NC(=O)[C@H](CCCNC(=N)N)NC(=O)[C@H](CCCNC(=N)N)NC(=O)[C@H](CCCNC(=N)N)NC(=O)[C@H](CCC(N)=O)NC(=O)[C@H](CCCNC(=N)N)NC(=O)[C@H](CCCNC(=N)N)NC(=O)[C@H](CCCCN)NC(=O)[C@H](CCCCN)NC(=O)[C@H](CCCNC(=N)N)NC(=O)CNC(=O)[C@@H](N)Cc1ccc(O)cc1)[C@@H](C)CC)C(=O)O` (H-YGRKKRRQRRRRNQKFKCGE[Ahx]IA[Hyp]YI-OH), the Activity result in data set [1], in data set [4], in data set [5], in data set [6], in data set [10] and in [11] was “Non-Toxic” in each case. In addition, the Activity entry in [12], in [17], in data set [18], in [19], in data set [20] and in data set [21] was “Non-Toxic” each time. In addition, the inhibition entry in the data set on T47D [2], with T47D [3], in the data set on MDA-MB-231, in the data set with MCF7 [7], in the data set with MCF7 [8] and in the data set on BT-549 was “Active” throughout. Besides, the inhibition result in the data set with MCF7 [13], in the data set with T47D [14], in the data set on MCF7 [15] and with MCF7 [16] was “Active” each time. Further, in the data set on MCF7 [9], the result was Active. Also, in the data set with Mus musculus, the outcome was inactive.
As for H-YGRKKRRQRRRRNQKFKCGE-OH, the Activity result in [1], in data set [4], in data set [5], in [6], in [10] and in data set [11] was “Non-Toxic” throughout. Further, the Activity result in data set [12], in data set [17], in [18], in data set [19], in data set [20] and in data set [21] was “Non-Toxic” throughout. The inhibition result with T47D [2], with T47D [3], in the data set on MDA-MB-231, in the data set on MCF7 [7], in the data set on MCF7 [8] and with BT-549 was “Active” throughout. The inhibition result with MCF7 [13], with T47D [14], with MCF7 [15] and with MCF7 [16] was “Active” in each case. Also, the outcome in the data set on MCF7 [9] was Active. For the same molecule, in the data set on Mus musculus, the outcome was inactive.
